Results taken from paper PMC3060995 (Peptides, 2011).

How the values were obtained:
[1] = tested on: food intake in freely-feeding rats; experiment: 3-h IV infusion at dark onset, food intake in non-food-deprived rats; type: in vivo, rat (male Sprague-Dawley)
How it was run: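 Male Sprague-Dawley rats (350–500 g), housed individually on a 12:12-h light-dark cycle, had ad libitum ground chow. They were jugular-catheterised and tethered to infusion swivels. Each received a single 3-h jugular infusion per day of test compound or vehicle (0.15 M NaCl, 0.1% BSA). Food intake was recorded continuously from bowl weight. Rats with non-patent catheters (Brevital test) were excluded. Analysis used repeated-measures ANOVA with paired t-tests.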

[2] = tested on: food intake in freely-feeding rats; conditions: cited from earlier work
[3] = 15 pmol/kg/min, 3-h IV infusion at dark onset, vs vehicle, 11–15 rats

Row | Substance | effect on food intake [1, 3] | effect on food intake ([1]; 50 pmol/kg/min, 3-h IV infusion at dark onset, vs vehicle, 11–16 rats) | effect on food intake ([1]; 150 pmol/kg/min, 3-h IV infusion at dark onset, vs vehicle, 11–16 rats) | reduction of 3-h food intake ([1]; 15 pmol/kg/min, 3-h jugular vein infusion beginning 15 min before dark onset, vs vehicle, 11–16 rats, group means) [%] | inhibition of 3-h food intake ([1]; 50 pmol/kg/min, 3-h jugular vein infusion beginning 15 min before dark onset, vs vehicle, 11–16 rats, group means) [%] | relative anorexigenic potency (comparison between PYY forms) ([1]; 3-h IV infusion at dark onset, rats) | approximate mean effective dose for inhibition of food intake ([2]; 3-h IV infusion at dark onset, rats, previously determined) [pmol/kg/min] | potency in reducing food intake relative to PYY(1–36)-NH2 ([2]; 3-h IV infusion during the early dark period, freely-feeding rats)
1 | peptide YY(1–36)-amide [PYY(1–36)-NH2] | significantly smaller effect | similarly reduced food in a dose-dependent manner | similarly reduced food in a dose-dependent manner | – | – | – | – | –
2 | peptide YY(3–36)-amide [PYY(3–36)-NH2] | significantly reduced food intake | – | – | 29 | 42 | more potent than Ser^13(PO3)-PYY(3–36)-NH2 | ~15 | an order of magnitude more potent
